# Sampled rows, rich in hits. Any-hit rate of the full collection: about 1.9%.
# HGIII-sPLA2 inh – human group III sPLA2 inhibitors, primary screen, biochemical, QFRET, BODIPY PC-A2 liposome substrate. QFRET BODIPY PC-A2 liposome hydrolysis, fluorescence. hit rate 0.56% among 370,000. AID 743126, 2013. inhibition, % at 12.2 µM. Group 3 secretory phospholipase A2 (Homo sapiens), Q9NZ20;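 active means inhibition above mean plus 3 SD of compounds lying within the high and low control bounds, cut at about 19% in these data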;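 further: 0% = median of test compound wells and 100% = no enzyme DMSO wells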
# Target sequence (Q9NZ20 whole entry, looked up): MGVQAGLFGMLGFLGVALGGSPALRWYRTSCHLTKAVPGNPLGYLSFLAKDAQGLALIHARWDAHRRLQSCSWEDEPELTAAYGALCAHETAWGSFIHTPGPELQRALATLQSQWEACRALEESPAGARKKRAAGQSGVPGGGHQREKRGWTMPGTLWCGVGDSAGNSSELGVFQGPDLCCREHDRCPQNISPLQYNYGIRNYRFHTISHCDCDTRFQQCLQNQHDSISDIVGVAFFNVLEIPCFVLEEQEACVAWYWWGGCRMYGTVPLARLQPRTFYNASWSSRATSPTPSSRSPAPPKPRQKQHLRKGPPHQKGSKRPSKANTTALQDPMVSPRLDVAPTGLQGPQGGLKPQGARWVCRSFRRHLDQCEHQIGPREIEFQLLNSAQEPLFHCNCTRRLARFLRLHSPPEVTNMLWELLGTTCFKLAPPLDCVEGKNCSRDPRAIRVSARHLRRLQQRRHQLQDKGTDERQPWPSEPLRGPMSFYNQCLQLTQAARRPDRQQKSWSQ
# PLC-gamma1 inh – PLC-gamma1 enzyme inhibitors, primary screen, biochemical, fluorescence, purified enzyme. inhibition, % at 12.2 µM. hit rate 0.84% among 370,000. 1-phosphatidylinositol 4,5-bisphosphate phosphodiesterase gamma-1 (Homo sapiens), P19174. fluorogenic substrate; in the data active means inhibition above about 9.5%
# DAGLB inhibitor – DAGLB lipase inhibitors, primary screen, biochemical, fluorescence, HTS; inhibition, % at 5.17 µM; AID 504411, 2011; Diacylglycerol lipase-beta (Homo sapiens), Q8NCG7; HEK293T DAGLB membrane lysate, EnzChek fluorogenic substrate; hit rate 0.059% among 340,000; in the data active means inhibition above about 34%;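 further: 0% = enzyme with vehicle and 100% = wells lacking enzyme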
# PLCb3 inh – human PLC-beta3 inhibitors, primary screen, biochemical, fluorescence; 1-phosphatidylinositol 4,5-bisphosphate phosphodiesterase beta-3 (Homo sapiens), Q01970; Purified PLC-beta3, fluorogenic substrate; inhibition, % at 12.2 µM; hit rate 0.18% among 370,000; AID 720704, 2013;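 further: 0% = median of compound wells on plate and 100% = full blocker control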
# Tb MetRS inh – T. brucei MetRS inhibitors, primary screen, biochemical, luminescence; methionyl-tRNA synthetase (Trypanosoma brucei brucei); purified T. brucei MetRS, ATP depletion, Kinase-Glo luminescence; inhibition, % at 11.9 µM; hit rate 0.4% among 360,000;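 active means inhibition above a per-plate cutoff of the control wells' mean inhibition plus 3 SD, cut at about 5.5% in these data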;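 further: 0% = DMSO wells median and 100% = median of wells with control inhibitor compound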
#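 Dosing: 11.9 µM single point; system: parasite MetRS enzyme; technique: luminescence of leftover ATP; times: 15 min enzyme-compound preincubation, 2 h reaction, 10 min detection, 25 °C; replicates: each compound tested once; read-out basis: percent inhibition relative to median high and low control wells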
# PLCgamma1 ctr – PLC-gamma1 enzyme inhibitors, counter-screen for PLC-beta3 inhibitor project, biochemical, fluorescence; hit rate 3.1% among 3,300; purified PLC-gamma1, fluorogenic substrate; inhibition, % at 12.3 µM; shares compounds with PLC-gamma1 inh; in the data active means inhibition above about 9.5%
# PLCbeta3 conf – PLC-beta3 inhibitor confirmation, biochemical, fluorescence, purified enzyme; shares compounds with PLC-gamma1 inh; fluorogenic substrate fluorescence; inhibition, % at 12.3 µM; hit rate 1% among 3,300; AID 743261, 2014
# Numbers without * were called inactive; nt = not tested or not shown. Unless noted, no stated cut-off is given here; in the data, active means inhibition above about 11%; inactive means the rest.
SMILES,HGIII-sPLA2 inh,PLC-gamma1 inh,DAGLB inhibitor,PLCb3 inh,Tb MetRS inh,PLCgamma1 ctr,PLCbeta3 conf
Cc1cc(C(=O)O[C@H]2CCC[C@@]3(C(=O)N(Cc4ccccc4)c4ccccc43)[C@H]2NC(=O)CCc2ccccc2)no1,-3,7,nt,7,nt,nt,nt
Cc1cccc(C(=O)Nc2c(-c3ccccc3)nc3ncccn23)c1,-1,-270,nt,-329,nt,nt,nt
CC(=O)c1ccc2c(c1)C1C=CCC1C(c1ccncc1)N2 (stereo not given),-8,-50,3,-62,0,nt,nt
Cc1ccccc1C(=O)NC1CCN(Cc2nnnn2C2CCCC2)CC1,7,14*,-6,3,-1,12*,5
C[C@@H](NC(=O)C[C@H]1CC[C@H]2[C@@H](COc3ccc(NC(=O)Nc4ccccc4)cc3C(=O)N2C)O1)c1ccccc1,-19,12*,nt,3,nt,4,8
CC1(NC(=O)Cc2c(F)cccc2Cl)CCS(=O)(=O)C1 (stereo not given),0,13*,-2,-2,0,-2,-7
COc1ccc(S[C@]2(C(=O)N3CCN(C(C)=O)CC3)CC(=O)N[C@@H]2c2ccc(OC)cc2)cc1,1,-1,nt,0,nt,nt,nt
COc1ccc(S(=O)(=O)NCCCN2CCOCC2)cc1F,4,9.5*,0,0,0,8,1
CCOc1ccc(/C=C(\C)C(=O)c2c(C)cc(C)[nH]c2=O)cc1,7,12*,0,5,0,1,-8
C(=N\N(c1ccccc1)c1ccccc1)/c1ccc2c(c1)OCO2,7,-11,-10,-13,-1,nt,nt
O=C(Cc1c[nH]c2ccccc12)Nc1ccc(Nc2cccnc2)c(-c2ccc(Cl)c(Cl)c2)c1,-19,-9,nt,-12,nt,nt,nt
O=C(NC1CCCC1)C(c1ccccc1)N(Cc1ccc2c(c1)OCO2)C(=O)Cc1cccs1 (stereo not given),7,3,-4,7,0,nt,nt
CCOC(=O)N1CCN(C(=O)C[C@@H]2C[C@@]3(C(=O)OCC)CCCC=C3N(CCc3ccc(OC)c(OC)c3)C2=O)CC1,-8,-2,nt,2,0,nt,nt
NC(=O)c1ncn([C@@H]2O[C@H](C(=O)N[C@H](Cc3ccccc3)C(=O)N3CCN(CC(=O)Nc4ccccn4)CC3)[C@@H](O)[C@H]2O)n1,2,3,nt,2,nt,nt,nt
O=C(O)c1cccc(S(=O)(=O)NCC2COc3ccccc3O2)c1 (stereo not given),5,9.8*,4,1,0,-8,-2
OCCC(N1CCOCC1)C(O)(c1ccccc1)c1ccccc1 (stereo not given),-1,-1,nt,-2,nt,nt,nt
CCc1ccc(NC(=O)C(=O)NCCN2CCN(S(C)(=O)=O)CC2)cc1,13,12*,-1,-1,0,-4,-1
COC(=O)C1=C(C)N(Cc2ccc(Br)cc2)C(=S)NC1c1cccc(OC)c1 (stereo not given),2,4,nt,1,nt,nt,nt
COC(=O)[C@]12C[C@H](CC(=O)NCc3ccccc3)C(=O)N(Cc3ccccc3)C1=C[C@H](C1CCCC1)O[C@@H]2C,-9,0,nt,2,nt,nt,nt
CCOC(=O)c1cc(=O)c2c([N+](=O)[O-])ccc(OC)c2o1,1,9.6*,-3,5,0,-5,-3
O=C(CSc1n[nH]c(-c2ccccc2)n1)Nc1ccccc1O,-20,9.9*,2,-7,0,-6,-3

# Screens deposited in PubChem by The Scripps Research Institute Molecular Screening Center.
